A selection: hits, their analogues and other compounds. The true share with any hit is near 2.7%.
V1R ag counter: counter-screen for oxytocin receptor agonists: human V1a receptor agonists | P37288 | activation, % at 3 µM | 320,000 compounds, 0.25% hits | CHO-V1R cells, Fluo-8 calcium fluorescence, agonist mode; 0% DMSO, 100% 3 nM vasopressin;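 active = activation above the mean activation of all tested compounds plus 3 SD, per screening run, cut at about 20% in these data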;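 also: signal is peak over basal fluorescence ratio across a 100 second FLIPR read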
OXTR potentiator: potentiators of human oxytocin receptor; CHO-OTR cells, Fluo-8 calcium fluorescence, potentiator mode; 0% = oxytocin EC15, 100% = EC100; activation, % at 3 µM; P30559; 320,000 compounds, 0.061% hits;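 active = activation above that plate's cutoff, the mean activation of tested compounds plus 3 SD, cut at about 6.6% in these data, passing the limit was not always enough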
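Material: human OTR in CHO cells. Compound: 3.0 µM, one dose. Timing: compound 6 min at room temperature before oxytocin, 100 s read. Evaluation: % activation of max/min ratio relative to oxytocin controls. Replication: single well per compound, singlicate. Signal: Fluo-8 calcium dye fluorescence.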
OX1R antag-1: antagonists of human orexin 1 receptor (OX1R). O43613. OX1R-expressing cells, FRET antagonist read-out. inhibition, % at 6.6 µM. 330,000 compounds, 1.8% hits. AID 485270; in the data active = inhibition mostly above about 38%, no sharp cut-off; inactive = mostly below about 40%
Target sequence (O43613 whole entry, looked up): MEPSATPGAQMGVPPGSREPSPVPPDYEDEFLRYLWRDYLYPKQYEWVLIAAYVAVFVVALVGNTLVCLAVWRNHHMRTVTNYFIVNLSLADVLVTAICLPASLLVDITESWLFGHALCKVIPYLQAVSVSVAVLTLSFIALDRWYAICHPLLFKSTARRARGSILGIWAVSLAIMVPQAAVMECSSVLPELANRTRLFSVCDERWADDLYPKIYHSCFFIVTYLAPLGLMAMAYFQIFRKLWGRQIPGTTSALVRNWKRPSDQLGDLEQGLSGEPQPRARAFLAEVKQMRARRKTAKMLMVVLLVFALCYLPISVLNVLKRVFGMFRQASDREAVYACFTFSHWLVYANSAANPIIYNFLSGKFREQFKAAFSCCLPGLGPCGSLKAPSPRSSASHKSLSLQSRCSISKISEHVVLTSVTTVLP
OX1R antag-2: human HCRTR1 antagonism. CHO/OX1R cells, Fluo-8 calcium fluorescence, orexin A. inhibition, % at 5 µM. 330,000 compounds, 0.43% hits;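 active = inhibition above its plate's threshold, mean inhibition of all tested compounds on the plate plus 3 SD, cut at about 37% in these data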
OXTR agonist: human OXTR agonism; P30559; CHO-OTR cells, Fluo-8 calcium fluorescence; normalized: DMSO 0%, oxytocin 100%; activation, % at 3 µM; 320,000 compounds, 0.32% hits;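 active = activation above the mean of all tested compounds plus 3 SD, cutoff set per screening run, cut at about 20% in these data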;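 also: peak over basal fluorescence ratio from a 100 s FLIPR kinetic read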
CHO parental Ca: counter-screen: ATP calcium response change in parental CHO cells. parental CHO-K1, ATP-induced calcium, Fluo-8 fluorescence. AID 463079. 330,000 compounds, 0.63% hits. inhibition, % at 5.6 µM;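 active = inhibition above that plate's mean sample inhibition plus 3 SD, cut at about 26% in these data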
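material = parental CHO cells | also added = ATP as calcium-mobilizing challenge | dosing = single point at 5.6 µM | detection = intracellular calcium via Fluo-8 no-wash fluorescent dye | read-out = % inhibition | benchmarks = low control ATP plus DMSO, high control DMSO only | repeats = one well per compound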
A number is an active result; . = inactive.

SMILES | V1R ag counter | OXTR potentiator | OX1R antag-1 | OX1R antag-2 | OXTR agonist | CHO parental Ca
O=C(Nc1ccccc1Cl)c1cc[n+](Cc2ccc([N+](=O)[O-])cc2)cc1 | . | . | 40 | . | . | .
N#Cc1ccc(Nc2nc(-c3ccc(O)cc3O)cs2)cc1C(F)(F)F | . | . | 53.0 | . | . | .
O=C(CSc1nc2ccccc2s1)NCc1ccc2c(c1)OCO2 | . | . | . | . | . | .
Cc1cc(C(=O)OCC(=O)Nc2nc(-c3ccccc3)cs2)c(C)o1 | . | . | 66 | . | . | .
O=C(C1CCCN(S(=O)(=O)c2cccnc2)C1)N1CCN(c2ccccn2)CC1 (centres undefined) | . | . | . | . | . | .
COc1ccc(NC(=O)c2cccs2)cc1C(=O)N1CCN(c2ccccc2)CC1 | . | . | . | . | . | .
Cc1ccccc1C(=O)NNC(=S)NC(=O)c1ccc(Cl)cc1Cl | 84.6 | . | . | . | 73.5 | .
CCCCC(C(=O)NC1CCCC1)N(C(=O)c1snc(C(N)=O)c1N)c1ccc(F)cc1 (centres undefined) | . | . | . | . | . | .
CCN(CC)c1ccc(/C=N/NC(=O)OC)c(O)c1 | . | . | . | . | . | .
COc1ccccc1NC(=O)COC(=O)c1oc2ccccc2c1C | . | . | 51 | . | . | .
O=C(Nc1cccnc1)c1ccc2c(c1)C(=O)N(CC1CCCO1)C2=O (centres undefined) | . | . | 73.3 | . | . | .
Cn1c(/C=C/c2cccc(Br)c2)nc2ccccc2c1=O | . | . | 60 | . | . | .
COc1cccc(C(=O)NNC(=O)C(=O)Nc2cccc3ccccc23)c1 | . | . | . | . | . | .
COc1cc(NC(=O)CSc2ccc(-c3ccccn3)nn2)cc(OC)c1 | . | . | 60.2 | . | . | .
O=C(COc1ccccc1/C=C1\SC(=O)NC1=O)Nc1ccccc1 | . | . | 59.3 | . | . | .
Cn1c(SCc2ccc([N+](=O)[O-])cc2)nnc1-c1ccncc1 | . | . | . | . | . | .
O=C(Nc1ccccc1N1CCOCC1)c1cc(=O)[nH]c2ccccc12 | . | . | . | . | . | .
Cc1nc2ccc(S(=O)(=O)Nc3cccc(-c4nc5cccnc5s4)c3C)cc2s1 | . | . | . | . | . | 31.8
CCn1c(SCC(=O)Nc2nc3ccccc3s2)nnc1-c1ccc(OC)cc1 | . | . | . | . | . | 39
O=C(Nc1ccc2ccccc2n1)c1ccccc1Br | . | . | 42 | . | . | .
COc1ccc(NC(=O)CSc2ccc(-c3cccs3)nn2)c(OC)c1 | . | . | . | . | . | .
COc1ccc(OC)c(CCNC(=O)CCCC(=O)n2ncc3cc(C)ccc32)c1 | . | . | . | . | . | .
Cc1cccc2[nH]c3c(N4CCC5(CC4)OCCO5)ncnc3c12 | . | . | . | . | . | .
NN1C(=O)/C(=C2/Sc3ccccc3N2CCCS(=O)(=O)O)SC1=S | . | . | 38 | . | . | .
O=C(NC1CCCC1)C(c1cccs1)N(C(=O)c1csnn1)c1ccccc1F (centres undefined) | . | . | . | . | . | .
SMILES | V1R ag counter | OXTR potentiator | OX1R antag-1 | OX1R antag-2 | OXTR agonist | CHO parental Ca
CCN=C1S/C(=C\c2ccc(N3CCOCC3)cc2C)C(=O)N1CC | . | . | . | . | . | .
CCCn1c(SCC(=O)N2CC(=O)Nc3ccccc32)n[nH]c1=O | . | . | . | . | . | .
CC1CCC(C#N)(N(C)C(=O)CSc2nnc(C3CC3)n2C2CC2)CC1 (centres undefined) | . | . | . | . | . | .
CC(=O)c1ccc(S(=O)(=O)Oc2ccc(-c3ccc(C(=O)O)cc3)cc2)cc1 | . | . | . | . | . | .
Nc1c(-c2ccccc2)nc(Cl)nc1-c1ccccc1 | . | . | . | . | . | .
CN1CCN(C(=O)C2CCN(c3ncc(C(F)(F)F)cc3Cl)CC2)CC1 | . | . | . | . | . | .
CCN(CC(=O)NCc1ccccc1Cl)CC(=O)Nc1c(F)cccc1F | . | . | . | . | . | .

Screening results deposited in PubChem BioAssay by The Scripps Research Institute Molecular Screening Center.
